High-throughput results: PubChem BioAssay, Broad Institute
Pf Dd2 growth: P. falciparum Dd2 growth inhibitors, primary screen, SYBR Green fluorescence, single dose replicates; AID 1159554, 2015; 72 h; stronger effect = lower value; hit rate 2.3% among 94,000; activity change, % at 10 µM; in the data active = activity change below about -80%; inconclusive = no clear call, values can overlap the other calls
GASC1 inh: inhibitors of GASC-1 (KDM4C) histone demethylase, primary screen, biochemical, single concentration HTS. hit rate 0.15% among 96,000. GST-KDM4C 2-372, H3K9me3 peptide, LANCE TR-FRET. inhibition, % at 12.5 µM;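 active = mean replicate inhibition above about 25%, with at least 55% of replicates also reaching it, limit read from the data, passing the limit was not always enough; inconclusive = only one of those two conditions met; inactive = neither condition met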
Target sequence (Q9H3R0 2-372 limits assumed): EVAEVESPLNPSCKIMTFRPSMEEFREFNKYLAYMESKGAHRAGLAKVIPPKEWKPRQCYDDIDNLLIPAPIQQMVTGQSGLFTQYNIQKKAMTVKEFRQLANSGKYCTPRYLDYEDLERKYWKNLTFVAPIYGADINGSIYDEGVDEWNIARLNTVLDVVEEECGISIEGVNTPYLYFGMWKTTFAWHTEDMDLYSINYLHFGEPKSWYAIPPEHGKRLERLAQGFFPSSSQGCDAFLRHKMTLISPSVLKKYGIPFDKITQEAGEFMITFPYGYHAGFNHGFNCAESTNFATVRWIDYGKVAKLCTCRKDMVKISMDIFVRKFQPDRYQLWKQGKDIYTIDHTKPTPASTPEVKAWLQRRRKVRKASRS
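Test system – GST-tagged GASC-1 (JMJD2C) catalytic fragment, aa 2-372 · Medium – HEPES buffer, pH 7.5, plus ascorbate · Reagent – H3K9me3 peptide with Fe(II)/2OG · Compound – one test concentration per compound · Timing – 30 min reaction, 60 min detection, RT · Technique – TR-FRET with Eu antibody and ULight streptavidin, EDTA stop · Read-out basis – inhibition from TR-FRET ratio decrease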
IDH1 mut inh: inhibitors of IDH1 R132H reductase, primary screen, biochemical, plate reader, single point. Isocitrate dehydrogenase [NADP] cytoplasmic (Homo sapiens), O75874. inhibition, % at 10 µM. diaphorase/resazurin fluorescence, 60 min. AID 624101, 2012. hit rate 0.18% among 70,000; in the data active = inhibition above about 34%; inconclusive = no clear call, values can overlap the other calls; inactive = below about 11%
Each line names hits and unclear results; the compound was inactive in the other large screens; ! = not active in a repeat. The full list was thinned out, with hits kept by preference.

C[C@@H]1CN([C@H](C)CO)C(=O)Cc2cc(NC(=O)Nc3cccc4ccccc34)ccc2O[C@@H]1CN(C)S(=O)(=O)c1cn(C)cn1	none
CCCNC(=O)N(C)C[C@H]1Oc2cc(C3=CCCCC3)ccc2S(=O)(=O)N([C@@H](C)CO)C[C@@H]1C	none (no result: IDH1 mut inh)
COc1ccc(NC(=O)N2CCCCN3[C@@H](CO)[C@H](c4ccc(C#Cc5ccccn5)cc4)[C@@H]3C2)cc1	Pf Dd2 growth -85.1 (no result: IDH1 mut inh)
Cc1noc(C)c1S(=O)(=O)Nc1ccc2c(c1)C(=O)N([C@H](C)CO)C[C@H](C)[C@@H](CN(C)C(=O)C1CCCCC1)OCCCC[C@H](C)O2	none (no result: IDH1 mut inh)
CCN1[C@H](C(=O)NCC2CC2)[C@@H](CO)[C@@H]2Cn3c(ccc(-c4ccccc4)c3=O)[C@@H]21	none (no result: IDH1 mut inh)
C[C@@H]1CN([C@@H](C)CO)C(=O)c2cc(NC(=O)Cc3ccccc3)ccc2O[C@@H]1CN(C)Cc1ccc(C(=O)Nc2ccccc2N)cc1	Pf Dd2 growth -85.9 (no result: IDH1 mut inh)
C[C@@H]1CN([C@H](C)CO)C(=O)c2c(c3ccccc3n2C)-c2ccccc2CO[C@@H]1CN(C)Cc1ccc(C(F)(F)F)cc1	none (no result: IDH1 mut inh)
CCCC(=O)N1CCC2(CC1)CN(S(=O)(=O)c1ccc(C)cc1)[C@@H](CO)c1[nH]c3cc(OC)ccc3c12	Pf Dd2 growth -92 (no result: IDH1 mut inh)
COc1ccc2c3c([nH]c2c1)[C@@H](CO)N(Cc1ccccc1F)CC31CN(C)C1	none (no result: IDH1 mut inh)
O=C(CCc1nc(-c2ccc(Cl)cc2)no1)Nc1cccnc1	none (no result: Pf Dd2 growth, GASC1 inh)
Cc1cccc(-c2ccc([C@@H]3[C@@H](CO)N4C(=O)CN(C(=O)NC5CCCCC5)C[C@H]34)cc2)c1	none (no result: IDH1 mut inh)
COc1ccc2c3c(n(C)c2c1)[C@@H](CO)N(Cc1ccccc1F)CC31CCN(C(=O)C2CC2)CC1	none (no result: IDH1 mut inh)
C[C@H]1CN([C@@H](C)CO)C(=O)c2cccc(NC(=O)CCCCCC(=O)Nc3ccccc3N)c2O[C@H]1CN(C)C(=O)Nc1ccc(C(F)(F)F)cc1	Pf Dd2 growth -92
Cc1noc(C)c1NC(=O)N(C)C[C@H]1OCCCC[C@H](C)Oc2ccc(N(C)C)cc2C(=O)N([C@@H](C)CO)C[C@@H]1C	none
C[C@@H]1CN([C@H](C)CO)C(=O)c2cccc(NC(=O)CCCCCC(=O)Nc3ccccc3N)c2O[C@H]1CN(C)C(=O)Nc1ccc(C(F)(F)F)cc1	Pf Dd2 growth -88
C[C@@H]1CN([C@H](C)CO)C(=O)c2cccc(NC(=O)CCCCCC(=O)Nc3ccccc3N)c2O[C@@H]1CN(C)CC1CC1	none
C[C@H](CO)N1C[C@H](C)[C@H](CN(C)Cc2ccc(C(=O)Nc3ccccc3N)cc2)Oc2ccc(NS(=O)(=O)c3ccccc3)cc2CC1=O	Pf Dd2 growth -85 (no result: IDH1 mut inh)
COc1ccc2c3c([nH]c2c1)[C@@H](CO)N(Cc1ccncc1)CC31CN(Cc2ccc(-c3ccccn3)cc2)C1	Pf Dd2 growth inconclusive (no result: IDH1 mut inh)
O=C(C[C@H]1CC[C@@H](NC(=O)c2ccncc2)[C@H](CO)O1)Nc1ccccc1	none
CO[C@H]1CN(C)C(=O)c2cc(NC(C)=O)ccc2OC[C@H](C)N(Cc2ccncc2)C[C@H]1C	Pf Dd2 growth -80
O=C(Nc1ccc2c(c1)[C@H]1C[C@H](CC(=O)N3CCc4ccccc4C3)O[C@H](CO)[C@H]1O2)C1CCC1	none
CC(C)NC(=O)Nc1ccc2c(c1)C(=O)N([C@H](C)CO)C[C@H](C)[C@H](CN(C)Cc1ccc(C(=O)Nc3ccccc3N)cc1)OCCCC[C@@H](C)O2	Pf Dd2 growth inconclusive (no result: IDH1 mut inh)
N#C[C@@H]1[C@@H](c2ccccc2)[C@@H](CO)N1C(=O)c1cccnc1	none (no result: IDH1 mut inh)
CCC(=O)N[C@@H]1CC[C@H](CCNC(=O)Nc2ccc(F)cc2)O[C@H]1CO	none
O=S(=O)(c1ccc(F)cc1)N1CC[C@@H]2[C@H](CO)Nc3ccc(C#CC4CCCCC4)cc3[C@@H]21	none (no result: IDH1 mut inh)
C[C@H](CO)N1C[C@H](C)[C@@H](CN(C)C(=O)Nc2ccc(C(F)(F)F)cc2)Oc2ccc(NC(=O)CCCCCC(=O)Nc3ccccc3N)cc2C1=O	none (no result: Pf Dd2 growth)
COc1ccc(-c2ccc3c(c2)O[C@H](CN(C)C(=O)c2ccccc2F)[C@H](C)CN([C@@H](C)CO)S3(=O)=O)cc1	none
O=C(C[C@H]1CC[C@H]2[C@@H](COC[C@@H](O)CN2C(=O)Nc2ccc(F)cc2)O1)NCCCN1CCOCC1	none (no result: IDH1 mut inh)
Cc1ccc(S(=O)(=O)Nc2ccc3c(c2)C(=O)N([C@H](C)CO)C[C@H](C)[C@H](CN(C)C(=O)Nc2cccc4ccccc24)OCCCC[C@@H](C)O3)cc1	none (no result: GASC1 inh, IDH1 mut inh)
COC(=O)c1cc(NC(=O)COc2ccc(C)cc2)cc(C(=O)OC)c1	none (no result: Pf Dd2 growth, GASC1 inh)
COc1ccccc1NC(=O)N1CCCCN2[C@@H](CO)[C@@H](c3ccc(C#CC4CC4)cc3)[C@@H]2C1	Pf Dd2 growth -90 (no result: GASC1 inh, IDH1 mut inh)
C[C@H]1CN([C@@H](C)CO)C(=O)c2cc(C#Cc3cccc(F)c3)cnc2O[C@H]1CN(C)Cc1ccccn1	none (no result: GASC1 inh)
CC(C)CC#Cc1ccc2c(c1)O[C@H](CN(C)C(=O)c1ccccc1F)[C@@H](C)CN([C@@H](C)CO)S2(=O)=O	none
COc1ccc2c3c([nH]c2c1)[C@H](CO)N(C(=O)Nc1cccc(F)c1)CC31CCN(S(=O)(=O)c2cccc(C)c2)CC1	Pf Dd2 growth -82 (no result: IDH1 mut inh)
COC(=O)C1=CO[C@@H](O[C@@H]2O[C@H](CO)[C@@H](O)[C@H](O)[C@H]2O)[C@@H]2[C@@H](C)[C@@H](OC(=O)/C=C/c3ccc(O)cc3)[C@@H](O)[C@H]12	none (no result: Pf Dd2 growth, GASC1 inh)
C[C@@H]1CN([C@@H](C)CO)C(=O)c2cccc(NC(=O)CCCCCC(=O)Nc3ccccc3N)c2O[C@H]1CN(C)C(=O)Nc1ccc(C(F)(F)F)cc1	Pf Dd2 growth -84
COc1ccc2c3c(n(C)c2c1)[C@@H](CO)N(Cc1ccccc1OC)CC31CCN(C(=O)C2CC2)CC1	Pf Dd2 growth -83 (no result: IDH1 mut inh)
COc1ccc2c3c(n(C)c2c1)[C@@H](CO)N(Cc1ccc(F)cc1)CC31CCN(CC2CCOCC2)CC1	none (no result: IDH1 mut inh)
C[C@H](CO)N1C[C@H](C)[C@H](CN(C)C(=O)Nc2ccc3c(c2)OCO3)OCCCC[C@H](C)Oc2ccc(NC(=O)CCC(F)(F)F)cc2C1=O	none
COc1ccc(S(=O)(=O)N(C)C[C@H]2Oc3c(NC(=O)CCCCCC(=O)Nc4ccccc4N)cccc3C(=O)N([C@@H](C)CO)C[C@H]2C)cc1	Pf Dd2 growth -92 (no result: IDH1 mut inh)
O=C(N[C@H]1CC[C@H](CCNS(=O)(=O)Cc2ccccc2)O[C@H]1CO)c1ccc2c(c1)OCO2	GASC1 inh 35
C[C@@H]1CN([C@@H](C)CO)C(=O)c2cccc(NC(=O)CCCCCC(=O)Nc3ccccc3N)c2O[C@@H]1CN(C)S(=O)(=O)c1ccc(F)cc1	Pf Dd2 growth -92
C[C@H](CO)N1C[C@H](C)[C@@H](CN(C)C(=O)Nc2ccc3c(c2)OCO3)OCCCC[C@H](C)Oc2ccc(NC(=O)C3CCCCC3)cc2C1=O	none (no result: IDH1 mut inh)
C[C@H]1CN([C@@H](C)CO)C(=O)Cc2cc(NC(=O)Nc3ccccc3)ccc2O[C@H]1CN(C)C	none
C/C=C/c1ccc([C@H]2[C@@H](C#N)N(C(=O)NC3CCCC3)[C@@H]2CO)cc1	Pf Dd2 growth -83.7 (no result: IDH1 mut inh)
C[C@@H]1CCCCO[C@@H](CN(C)C(=O)Nc2ccc(F)cc2)[C@H](C)CN([C@H](C)CO)C(=O)c2cc(NS(=O)(=O)c3ccc(F)cc3)ccc2O1	none
Cc1ccccc1S(=O)(=O)N1C[C@@H]2N[C@H](C1)C2c1ccc(-c2ccc(C#N)cc2)cc1 (stereo not given in full)	Pf Dd2 growth -84! (no result: IDH1 mut inh)
